Measured values published in ChEMBL document CHEMBL4477233, “Discovery of novel TAOK2 inhibitor scaffolds from high-throughput screening” (Bioorg Med Chem Lett, 2016).
Activity calls are given as the source filed them. The calls are words filed in the database; no cut-off is given here.

These compounds were tested against T1, Serine/threonine-protein kinase TAO2 (Homo sapiens) (UniProt Q9UL54) (assay: Inhibition of TAOK2 in human U2OS cells assessed as inhibition of cellular autophagy measured as P62 accumulation at 50 uM after 24 hrs by western blot analysis).
T1 sequence (whole entry): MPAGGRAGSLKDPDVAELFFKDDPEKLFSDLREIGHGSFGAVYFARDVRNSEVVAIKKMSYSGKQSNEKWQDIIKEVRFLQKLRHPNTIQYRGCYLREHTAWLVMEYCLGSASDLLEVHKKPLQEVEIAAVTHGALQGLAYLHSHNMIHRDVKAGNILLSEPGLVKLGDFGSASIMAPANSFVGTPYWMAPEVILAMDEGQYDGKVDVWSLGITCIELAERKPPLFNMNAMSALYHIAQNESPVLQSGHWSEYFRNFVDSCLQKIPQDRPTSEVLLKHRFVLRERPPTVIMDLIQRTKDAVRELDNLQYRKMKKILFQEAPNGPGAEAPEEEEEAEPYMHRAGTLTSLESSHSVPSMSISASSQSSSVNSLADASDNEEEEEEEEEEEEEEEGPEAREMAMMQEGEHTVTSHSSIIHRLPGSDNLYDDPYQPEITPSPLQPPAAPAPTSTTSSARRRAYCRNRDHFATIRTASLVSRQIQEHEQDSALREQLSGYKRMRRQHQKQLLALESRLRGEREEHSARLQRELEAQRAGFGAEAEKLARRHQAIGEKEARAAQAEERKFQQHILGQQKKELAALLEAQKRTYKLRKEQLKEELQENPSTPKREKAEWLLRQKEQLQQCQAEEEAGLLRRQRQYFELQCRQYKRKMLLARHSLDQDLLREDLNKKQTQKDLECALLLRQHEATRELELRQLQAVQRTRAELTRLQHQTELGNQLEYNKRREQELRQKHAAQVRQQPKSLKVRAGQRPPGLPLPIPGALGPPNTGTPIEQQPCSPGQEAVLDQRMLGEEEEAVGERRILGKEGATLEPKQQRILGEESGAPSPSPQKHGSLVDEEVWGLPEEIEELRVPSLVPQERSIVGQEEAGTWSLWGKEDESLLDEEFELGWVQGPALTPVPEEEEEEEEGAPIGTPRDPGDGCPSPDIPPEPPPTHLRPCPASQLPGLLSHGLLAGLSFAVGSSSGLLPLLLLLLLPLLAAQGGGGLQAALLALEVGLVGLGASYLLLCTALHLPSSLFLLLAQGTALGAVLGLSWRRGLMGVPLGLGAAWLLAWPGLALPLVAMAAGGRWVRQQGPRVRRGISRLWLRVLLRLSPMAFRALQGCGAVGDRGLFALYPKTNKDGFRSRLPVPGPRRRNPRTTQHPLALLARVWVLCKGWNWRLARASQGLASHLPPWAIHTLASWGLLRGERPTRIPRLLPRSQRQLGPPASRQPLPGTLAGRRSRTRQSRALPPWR
Type: cell-based
Method in brief: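 GFP–LC3-expressing U2OS cells were treated for 24 h with compound at 50 µM or with DMSO alone. p62 (SQSTM1) abundance was then assessed by Western blotting as a readout of autophagic degradation.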

SMILES	inhibition
O=C(Nc1cccc(-c2nc3ccccc3c(=O)o2)c1)c1ccccc1Br	Active

Each compound was assayed against T1, Serine/threonine-protein kinase TAO2 (Homo sapiens) (assay: Inhibition of TAOK2 in human U2OS cells assessed as inhibition of cellular autophagy measured as GFP-LC3 accumulation at 50 uM after 24 hrs by flow cytometric analysis).
Type: cell-based
Method in brief: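 U2OS cells stably expressing GFP–LC3 were exposed to compound at 50 µM in the medium for 24 h. GFP fluorescence was read by flow cytometry. The median value from 20,000 cells per condition was normalized to DMSO vehicle within each experiment. Data are mean + SD of >2 independent experiments, compared with vehicle by unpaired t test.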

SMILES	inhibition
CO/C1=C\C(C)=C\[C@@H](C)[C@@H](O)[C@@H](C)C/C(C)=C/C=C/[C@H](OC)[C@@H]([C@@H](C)[C@@H](O)[C@H](C)[C@@]2(O)C[C@@H](O)[C@H](C)[C@@H](C(C)C)O2)OC1=O	Active
O=C(Nc1cccc(-c2nc3ccccc3c(=O)o2)c1)c1ccccc1Br	Active
COc1ccc(O)c(/C=C2/SC(=S)NC2=O)c1	Active

These compounds were tested against T2, Serine/threonine-protein kinase TAO2 (Rattus norvegicus, UniProt Q9JLS3) (assay: Inhibition of rat TAOK2 (1 to 320 residues) expressed in Baculovirus/insect cell expression system assessed as remaining activity using MBP as substrate and [32P]ATP measured after 10 mins by Kinase-Glo assay).
T2 sequence (Q9JLS3 whole entry): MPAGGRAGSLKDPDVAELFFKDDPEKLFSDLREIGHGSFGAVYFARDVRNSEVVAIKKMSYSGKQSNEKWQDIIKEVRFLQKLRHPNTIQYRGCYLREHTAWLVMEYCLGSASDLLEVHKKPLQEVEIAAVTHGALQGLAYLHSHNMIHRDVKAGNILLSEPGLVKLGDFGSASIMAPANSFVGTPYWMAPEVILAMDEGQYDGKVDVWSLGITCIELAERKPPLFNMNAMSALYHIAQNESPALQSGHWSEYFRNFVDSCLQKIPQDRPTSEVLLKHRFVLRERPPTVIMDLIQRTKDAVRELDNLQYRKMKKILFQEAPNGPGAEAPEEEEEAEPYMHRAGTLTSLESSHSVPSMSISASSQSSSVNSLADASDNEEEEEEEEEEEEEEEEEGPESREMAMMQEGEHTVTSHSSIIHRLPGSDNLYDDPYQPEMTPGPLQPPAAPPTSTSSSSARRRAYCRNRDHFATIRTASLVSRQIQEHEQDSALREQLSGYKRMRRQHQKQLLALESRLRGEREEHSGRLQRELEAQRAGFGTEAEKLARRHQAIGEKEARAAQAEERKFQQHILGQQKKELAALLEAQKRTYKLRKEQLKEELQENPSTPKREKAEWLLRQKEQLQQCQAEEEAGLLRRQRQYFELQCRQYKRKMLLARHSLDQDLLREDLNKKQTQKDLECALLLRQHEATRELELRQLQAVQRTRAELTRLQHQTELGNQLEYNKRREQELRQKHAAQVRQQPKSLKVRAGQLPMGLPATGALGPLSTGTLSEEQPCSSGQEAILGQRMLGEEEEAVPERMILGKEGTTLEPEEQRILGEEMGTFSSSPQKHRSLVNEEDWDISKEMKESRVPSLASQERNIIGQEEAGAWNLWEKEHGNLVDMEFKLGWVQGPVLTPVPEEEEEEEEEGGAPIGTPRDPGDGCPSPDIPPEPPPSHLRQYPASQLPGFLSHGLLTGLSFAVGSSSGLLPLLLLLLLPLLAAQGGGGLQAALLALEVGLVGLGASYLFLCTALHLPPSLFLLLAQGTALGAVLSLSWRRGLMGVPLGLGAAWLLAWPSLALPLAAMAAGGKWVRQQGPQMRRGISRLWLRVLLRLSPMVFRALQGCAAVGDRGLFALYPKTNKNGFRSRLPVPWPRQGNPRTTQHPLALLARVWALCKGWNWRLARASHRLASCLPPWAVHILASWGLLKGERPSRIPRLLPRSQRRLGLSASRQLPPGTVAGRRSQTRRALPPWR

SMILES	IC50 [nM]
CCC(=O)Nc1nc(C)c(-c2csc(Nc3ccc(N(C)C)cc3)n2)s1	1200
CC(=O)Nc1nc(C)c(-c2csc(Nc3ccc([N+](=O)[O-])cc3)n2)s1	10000
CC(=O)Nc1nc(C)c(-c2csc(Nc3cccc(C(C)=O)c3)n2)s1	12000
CC(=O)Nc1nc(C)c(-c2csc(Nc3cccc([N+](=O)[O-])c3)n2)s1	10100
CC(=O)Nc1nc(C)c(-c2csc(Nc3ccc(Br)cc3)n2)s1	1000
CCC(=O)Nc1nc(C)c(-c2csc(Nc3cc(Cl)ccc3C)n2)s1	1600
CCC(=O)Nc1nc(C)c(-c2csc(Nc3ccc(S(N)(=O)=O)cc3)n2)s1	1000
CN1c2ccc(S(C)(=O)=O)cc2SC1NC(=O)CCCOC1CCCCC1 (stereo not drawn)	1900
Cc1nc(N)sc1-c1csc(Nc2cccc([N+](=O)[O-])c2)n1	1700
O=C(NCCSCc1ccccc1)c1ccc2c(=O)n(C3CCCCC3)c(=S)[nH]c2c1	1900
CCOc1ccccc1Nc1nc(-c2sc(NC(C)=O)nc2C)cs1	1600
CC(=O)Nc1nc(C)c(-c2csc(Nc3ccc(C)cc3)n2)s1	1100
Cc1nc(N)sc1-c1csc(Nc2ccc([N+](=O)[O-])cc2)n1	1000
CC(=O)Nc1nc(C)c(-c2csc(Nc3cccc(C)c3)n2)s1	900
CC(=O)Nc1nc(C)c(-c2csc(Nc3cccc(C(=O)O)c3)n2)s1	1300
CN1c2ccc(S(C)(=O)=O)cc2SC1NC(=O)c1ccc(C(=O)c2ccccc2)cc1 (stereo not drawn)	1000
CN1c2ccc(S(C)(=O)=O)cc2SC1NC(=O)CC1CCC(Br)CC1 (stereo not drawn)	1400
COc1ccc(OC)c(Nc2nc(-c3sc(N)nc3C)cs2)c1	1000
Cc1cccc(NC(=S)N/N=C/c2c[nH]c3ccccc23)c1	1000
COc1ccc(Cl)cc1Nc1nc(-c2sc(N)nc2C)cs1	1000 to 1500
CCC(=O)Nc1nc(C)c(-c2csc(Nc3cccc([N+](=O)[O-])c3)n2)s1	1000
CCC(=O)Nc1nc(C)c(-c2csc(Nc3ccc(O)cc3)n2)s1	1600
CCC(=O)Nc1nc(C)c(-c2csc(Nc3cccc(C(=O)O)c3)n2)s1	1700

SMILES	IC50 [nM]
CN1c2ccc(S(C)(=O)=O)cc2SC1NC(=O)CCCc1ccccc1 (stereo not drawn)	1700
Cc1cccc(Nc2nc(-c3sc(N)nc3C)cs2)c1	1700
O=C(NCC1COc2ccccc2O1)c1ccc2c(=O)n(Cc3ccco3)c(=S)[nH]c2c1 (stereo not drawn)	600
CCOc1ccccc1Nc1nc(-c2sc(NC(=O)CC)nc2C)cs1	600
COc1ccc(Cl)cc1Nc1nc(-c2sc(NC(C)=O)nc2C)cs1	1100
Cc1nc(N)sc1-c1csc(Nc2ccc(S(N)(=O)=O)cc2)n1	1400
CCN(CC)c1ccc(Nc2nc(-c3sc(NC(C)=O)nc3C)cs2)cc1	1700
Cc1nc(N)sc1-c1csc(Nc2cccc(Cl)c2)n1	3100
CCC(=O)Nc1nc(C)c(-c2csc(Nc3cccc(O)c3)n2)s1	1000
COc1ccccc1Nc1nc(-c2sc(NC(C)=O)nc2C)cs1	2100
CC(=O)Nc1nc(C)c(-c2csc(Nc3ccccc3)n2)s1	1100
Cc1nc(NC(=O)c2ccccc2)sc1-c1csc(Nc2ccc(S(N)(=O)=O)cc2)n1	800
CCC(=O)Nc1nc(C)c(-c2csc(Nc3ccccc3OC)n2)s1	1400
CC(=O)c1cccc(Nc2nc(-c3sc(N)nc3C)cs2)c1	1400
O=C(Nc1cccc(-c2nc3ccccc3c(=O)o2)c1)c1ccccc1Br	4000
Cc1nc(N)sc1-c1csc(Nc2cccc(O)c2)n1	1400
COc1ccc(O)c(/C=C2/SC(=S)NC2=O)c1	3000
CC(=O)Nc1nc(C)c(-c2csc(Nc3ccccc3C)n2)s1	1800
CC(=O)Nc1nc(C)c(-c2csc(Nc3ccc(O)cc3)n2)s1	3800
CN1c2ccc(S(C)(=O)=O)cc2SC1NC(=O)/C=C/c1ccc(F)cc1 (stereo not drawn)	800
CCC(=O)Nc1nc(C)c(-c2csc(Nc3ccc(NC(C)=O)cc3)n2)s1	1900
CCC(=O)Nc1nc(C)c(-c2csc(Nc3ccc([N+](=O)[O-])cc3)n2)s1	1000
CCC(=O)Nc1nc(C)c(-c2csc(Nc3ccc(N(CC)CC)cc3)n2)s1	2700

The compounds below were run against T3, Serine/threonine-protein kinase TAO2 (Rattus norvegicus) (UniProt Q9JLS3) (assay: Binding affinity to rat TAOK2 (1 to 320 residues) expressed in Baculovirus/insect cell expression system assessed as change in melting temperature at 1 uM by SYPRO orange dye-based DSF analysis).
T3 sequence (whole entry): T2 sequence (Q9JLS3 whole entry)
Method in brief: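 Differential scanning fluorimetry: each compound's melting-temperature shift (ΔTm, °C) was measured on the kinase protein. Compounds giving a TAOK2 ΔTm above 0.5 °C were also run against p38 and ASK1. Selectivity (ΔΔTm) was taken as the TAOK2 ΔTm minus the p38 or ASK1 ΔTm.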

SMILES	ΔTm [°C]
Cc1cccc(NC(=S)N/N=C/c2c[nH]c3ccccc23)c1	0.5
O=C(Nc1cccc(-c2nc3ccccc3c(=O)o2)c1)c1ccccc1Br	-0.6
COc1ccc(O)c(/C=C2/SC(=S)NC2=O)c1	-0.2
